Results: ChEMBL document CHEMBL4725330, “The design, synthesis and evaluation of 2-aminobenzoxazole analogues as potent and orally efficacious ChemR23 inhibitors” (Bioorg Med Chem, 2020)

Biological target: T1, Chemerin-like receptor 1 (Homo sapiens, UniProt Q99788)
T1 sequence (Q99788 whole entry): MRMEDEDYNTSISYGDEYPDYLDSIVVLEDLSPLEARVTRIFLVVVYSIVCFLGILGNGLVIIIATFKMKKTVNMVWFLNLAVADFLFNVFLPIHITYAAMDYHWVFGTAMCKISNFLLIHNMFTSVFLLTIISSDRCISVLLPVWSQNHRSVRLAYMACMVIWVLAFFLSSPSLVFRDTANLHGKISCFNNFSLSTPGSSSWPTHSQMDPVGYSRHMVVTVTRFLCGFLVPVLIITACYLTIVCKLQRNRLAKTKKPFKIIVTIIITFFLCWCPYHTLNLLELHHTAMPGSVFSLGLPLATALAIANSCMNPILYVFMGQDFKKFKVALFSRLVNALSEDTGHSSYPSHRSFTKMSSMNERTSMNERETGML
Assay: Inhibition of chemR23 in human CAL1 cells assessed as inhibition of chemerin-induced intracellular calcium ion concentration preincubated for 45 mins followed by human chemerin addition by FDSS6000 analysis
Type: functional, cell-based
Details: not given

First: CCCCN(c1nc2c(C(=O)N(C)C)cccc2o1)[C@H](C)c1ccc(-c2ccccc2-c2nnn[nH]2)cc1
Second: CCCCN(c1nc2ccccc2o1)[C@H](C)c1ccc(-c2cc(Cl)ccc2-c2nnn[nH]2)cc1
The IC50 of the first is 5-fold lower: 13 nM for the first, 65 nM for the second.

Compared with `CCCCN(c1nc2ccccc2o1)[C@H](C)c1ccc(-c2ccc(C(F)(F)F)cc2-c2nnn[nH]2)cc1`, `CCCCN(c1nc2c(C(=O)O)cccc2o1)[C@H](C)c1ccc(-c2cc(F)ccc2-c2nc(=O)o[nH]2)cc1` is lower in IC50: over 3000 nM for the first, 2.7 nM for the second.

System: not listed separately
Assay: Fraction unbound in cynomolgus monkey plasma at 1 mg/kg, po administered as cassette dose incubated for 16 to 24 hrs by equilibrium dialysis based LC-MS analysis
Type: ADME, organism-based, Macaca fascicularis
Details: in vivo, time 16-24 hrs
Procedure, shortened: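 Monkey plasma diluted with PBS and spiked with compound at 1 µM (final DMSO 0.05% v/v) was equilibrium-dialysed against PBS (membrane MWCO 12000–14000) for 16–24 h at 37 °C in a CO2 incubator. Both sides were deproteinized with acetonitrile containing IS and analysed by LC-MS/MS. Undiluted fu,p was calculated from the diluted value using the dilution factor.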

For `CCCCN(c1nc2c(C(=O)N(C)C)cccc2o1)[C@H](C)c1ccc(-c2ccccc2-c2nnn[nH]2)cc1`, the Fu was 0.411 fraction (unitless).
With `CCCCN(c1nc2c(C(=O)O)cccc2o1)[C@H](C)c1ccc(-c2cc(F)ccc2-c2nc(=O)o[nH]2)cc1` the Fu was 0.00736 fraction (unitless).

System: not listed separately
Assay: Half-life in cynomolgus monkey at 1 mg/kg, po administered as cassette dose by LC-MS/MS analysis
Type: ADME, organism-based, Macaca fascicularis
Details: in vivo
Procedure, shortened: (§1)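 Cassette oral dosing, 1.0 mg/kg as a suspension in 0.5% methylcellulose, to fed cynomolgus monkeys. Plasma was obtained from blood, deproteinized with ice-cold acetonitrile containing internal standard, and measured by LC/MS/MS against a calibration curve using analyte/IS peak-area ratios. Values are means of three determinations.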

`CCCCN(c1nc2c(C(=O)N(C)C)cccc2o1)[C@H](C)c1ccc(-c2ccccc2-c2nnn[nH]2)cc1` and `CCCCN(c1nc2c(C(=O)O)cccc2o1)[C@H](C)c1ccc(-c2cc(F)ccc2-c2nc(=O)o[nH]2)cc1` are within 1.5-fold of each other in half-life: 3.2 h for the first, 2.2 h for the second.

System: not listed separately
Assay: AUC (0 to infinity) in cynomolgus monkey at 1 mg/kg, po administered as cassette dose by LC-MS/MS analysis
Type: ADME, organism-based, Macaca fascicularis
Design: time infinity, route oral, dose 1 mg/kg
Details: in vivo
Procedure, shortened: as §1

First: CCCCN(c1nc2c(C(=O)N(C)C)cccc2o1)[C@H](C)c1ccc(-c2ccccc2-c2nnn[nH]2)cc1
Second: CCCCN(c1nc2c(C(=O)O)cccc2o1)[C@H](C)c1ccc(-c2cc(F)ccc2-c2nc(=O)o[nH]2)cc1
The AUC(0-inf) of the first is 16-fold lower: 104 ng·h/mL for the first, 1630 ng·h/mL for the second.

System: not listed separately
Assay: Oral bioavailability in cynomolgus monkey at 1 mg/kg and 0.1 mg/kg, iv administered as cassette dose by LC-MS/MS analysis
Type: ADME, organism-based, Macaca fascicularis
Details: in vivo
Procedure, shortened: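 Plasma was deproteinized with ice-cold acetonitrile containing internal standard and quantified by LC/MS/MS against a calibration curve from analyte/IS peak-area ratios. Values are means of three determinations.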

Compound `CCCCN(c1nc2c(C(=O)N(C)C)cccc2o1)[C@H](C)c1ccc(-c2ccccc2-c2nnn[nH]2)cc1` has a bioavailability of 6.7%.

System: not listed separately
Assay: Cmax in cynomolgus monkey at 1 mg/kg, po administered as cassette dose by LC-MS/MS analysis
Type: ADME, organism-based, Macaca fascicularis
Design: route oral, dose 1 mg/kg
Details: in vivo
Procedure, shortened: as §1

Going from `CCCCN(c1nc2c(C(=O)N(C)C)cccc2o1)[C@H](C)c1ccc(-c2ccccc2-c2nnn[nH]2)cc1` to `CCCCN(c1nc2c(C(=O)O)cccc2o1)[C@H](C)c1ccc(-c2cc(F)ccc2-c2nc(=O)o[nH]2)cc1`, the Cmax rises from 27.5 ng/mL to 610 ng/mL (22-fold).
